Measurements taken from publication PMC4651454 (Journal of virology & antiviral research, 2014).

Assays:
[1] = system: JC1-Luc2a (electroporation); experiment: JC1-Luc2a transfected; type: cell-based; conditions: Hepatitis C virus
[2] = system: BM4-5 FEO (genotype 1b) replicon; experiment: Synergy of 1,25; type: cell-based, hepatitis C virus
in vitro = type: cell-based; conditions: human, CC50 μM (±S.D)
Huh7.5.1 cells [3] = experiment: in vitro; type: cell-based; conditions: human, 120 h
[4] = system: HCV infected Huh7.5.1 cells; experiment: RT-qPCR of selected genes in HCV infected cells; type: cell-based, human; conditions: 10 μM, over IFN-α treated cells (p=0.032)
Outline: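 HCV-infected Huh7.5.1 cells were prepared as for the microarray and treated for 6 or 72 h with 1,25(OH)2D3 (4 or 10 µM) and IFN-α (1 or 10 IU/mL), alone or combined. Cultures were run in triplicate. RNA was reverse-transcribed and measured by TaqMan RT-qPCR in duplicate reactions, normalized to GAPDH. Fold change versus untreated infected culture was calculated by 2^-ΔΔCt. Means with 1 standard deviation were compared by Student t-test.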

Huh7.5.1 cells [5] = experiment: Microarray gene expression; type: cell-based, human
Outline: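 Huh7.5.1 cells were JC1-Luc2a-transfected or mock-transfected, cultured 4 days, then plated. 1,25(OH)2D3 was added at staggered times to give 6, 12, 24, 72 or 120 h exposures, with RNA harvested at 120 h (day 9). Biotinylated cRNA (250 ng total RNA input; 750 ng hybridized) was run on HumanHT-12 v4 chips, 18-20 h at 58°C, with Cy3 detection. Data were LOESS-normalized and compared against uninfected untreated cells.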

HCV core protein = HCV core protein immunoblot in JC1-Luc2a electroporated Huh7.5.1 cells; type: cell-based, hepatitis C virus; conditions: 10 μM 1,25(OH)2D3, 10 IU/mL IFN-α, 72 hours, compared to untreated cells
Outline: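 Huh7.5.1 cells electroporated with JC1-Luc2a were incubated for 72 h without drug, with 10 µM 1,25(OH)2D3, with 10 IU/mL IFN-α, or with both. Confluent plates were trypsinized, counted and lysed in equal RIPA volumes. Each condition was run in triplicate. Lysates were run on 12% Bis-Tris SDS-PAGE and transferred to nitrocellulose. Core (anti-core, epitope aa 7-50) and β-actin were detected with goat anti-mouse IgG, and band density was quantified.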

JC1-Luc2a (infection) = experiment: JC1-Luc2a infectious virus luciferase assay; type: cell-based; conditions: Hepatitis C virus
HCV = conditions: ref 23 (Matsumura et al.); cited from earlier work
[6] = system: full-length genotype 1b replicon; conditions: ref 20 (Yano et al.); cited from earlier work
HCV genotype 1 patients = conditions: supplemented group, HCV genotype 1, PEG-IFN/RBV; controls 42%, P<0.001; cited from earlier work

Compound | EC50 ([1]; 72 h) [µM] | EC50 ([1]; 120 h) [µM] | CC50 at 72 h (in vitro) [µM] | CC50 (Huh7.5.1 cells [3]) [µM] | HCV core protein expression by immunoblot (HCV core protein) | EC50 (JC1-Luc2a (infection); 72 h) [µM] | EC50 (JC1-Luc2a (infection); 120 h) [µM] | further results
C=C1/C(=C\C=C2/CCC[C@]3(C)[C@@H]([C@H](C)CCCC(C)(C)O)CC[C@@H]23)C[C@@H](O)C[C@@H]1O [1,25(OH)2D3, 1,25-dihydroxyvitamin D3] | 2.92 | 2.95 | 17.3 | 22.8 | Mild reduction | 1.19 | 1.07 | EC50 ([2]; Hepatitis C virus, GETYPE1B, BM4-5, read-out: EC50 (used for synergy dosing)): 1 µM; HIF1a mRNA expression, RT-qPCR [4]: up-regulation; HIF1a expression (Huh7.5.1 cells [5]; HCV naïve cells): strongly up regulated; GPR37 expression (Huh7.5.1 cells [5]; progressive in vitro exposure): markedly up regulated; CCL20 gene expression (Huh7.5.1 cells [5]; shortly after treatment): higher gene expression; SLC30A10 expression (Huh7.5.1 cells [5]; uninfected and infected cells): increased
C=C1CC[C@H](O)C/C1=C/C=C1\CCC[C@]2(C)[C@@H]([C@H](C)CCCC(C)(C)O)CC[C@@H]12 [25(OH) D3] |  |  |  |  |  |  |  | Inhibition of HCV in culture (in words) (HCV): inhibited HCV in culture
C=C1CC[C@H](O)C/C1=C/C=C1\CCC[C@]2(C)[C@@H]([C@H](C)/C=C/[C@H](C)C(C)C)CC[C@@H]12 [Vitamin D2] | 18.6 | 21.4 | 53.9 | 41.9 |  | 5.72 | 4.41 | EC50, inhibition of HCV RNA replication [6]: 1.6 µg/mL
C=C1CC[C@H](O)C/C1=C/C=C1\CCC[C@]2(C)[C@@H]([C@H](C)CCCC(C)C)CC[C@@H]12 [Vitamin D3] | 13 | 12.6 | 50.3 | 54.9 |  | 3.44 | 2.78 | 
C=C1CC[C@H](O)C/C1=C/C=C1\CCC[C@]2(C)[C@@H]([C@H](C)/C=C/[C@H](C)C(C)C)CC[C@@H]12 [vitamin D] |  |  |  |  |  |  |  | SVR rate (HCV genotype 1 patients): 86%
IFN-α |  |  |  |  | Mild reduction |  |  | EC50 (used for synergy dosing) ([2]; BM4-5 FEO genotype 1b replicon): 1 IU/mL
